This note sets out measurements from ChEMBL document CHEMBL2346561, “Development of 2'-substituted (2S,1'R,2'S)-2-(carboxycyclopropyl)glycine analogues as potent N-methyl-d-aspartic acid receptor agonists” (J Med Chem, 2013).

For test [1], the target named is Glutamate NMDA receptor; Grin1/Grin2b (Rattus norvegicus, UniProt P35439+Q00960). In words: Agonist activity at rat recombinant wild type GluN1/GluN2B receptor expressed in Xenopus laevis oocytes by two electrode voltage clamp technique. It counts as cell-based, Oocyte. In outline:
(§1)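 cRNA-injected Xenopus oocytes co-expressing GluN1 with GluN2A, 2B, 2C or 2D; two-electrode voltage clamp at −60 to −40 mV; perfusion with extracellular solution (mM: 90 NaCl, 0.5 BaCl₂, 1 KCl, 0.01 EDTA, 10 HEPES, pH 7.4) always containing 50 μM glycine. Concentration–response data per oocyte fitted to Hill equation; mean logEC₅₀ and nH ± SEM across oocytes.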
(Two-electrode voltage clamp holds a large cell at a set potential and records current.)

The nature of test [2]: Displacement of [3H]AMPA from AMPA receptor in rat cortical synaptosomes. It counts as subcellular, Brain. (Displacement assays read how much labelled ligand stays bound in the presence of the test substance.)
Test [3] addresses Ionotropic glutamate receptor NMDA 1/2D (Rattus norvegicus, UniProt P35439+Q62645). In words: Agonist activity at rat recombinant wild type GluN1/GluN2D receptor expressed in Xenopus laevis oocytes by two electrode voltage clamp technique. The class given is cell-based, Oocyte. In outline:
as §1

Test [4] can be described thus: Displacement of [3H]KA from KA receptor in rat cortical synaptosomes. It counts as subcellular, Brain.
The target of test [5] is Glutamate NMDA receptor; Grin1/Grin2a (Rattus norvegicus, UniProt P35439+Q00959). In words: Agonist activity at rat recombinant wild type GluN1/GluN2A receptor expressed in Xenopus laevis oocytes by two electrode voltage clamp technique. The class given is cell-based, Oocyte. In outline:
as §1

For test [6], the target named is Glutamate NMDA receptor; Grin1/Grin2c (Rattus norvegicus, UniProt P35439+Q00961). Nature of the test: Agonist activity at rat recombinant wild type GluN1/GluN2C receptor expressed in Xenopus laevis oocytes by two electrode voltage clamp technique. The class given is cell-based, Oocyte. In outline:
as §1

The target of test [7] is Ionotropic glutamate receptor NMDA 1/2D (Rattus norvegicus) (UniProt P35439+Q62645). Nature of the test: Ratio of compound Imax to glutamate Imax for rat recombinant wild type GluN1/GluN2D receptor. The class given is protein-complex assay.
For test [8], the target named is Glutamate NMDA receptor; Grin1/Grin2c (Rattus norvegicus) (UniProt P35439+Q00961). In words: Ratio of compound Imax to glutamate Imax for rat recombinant wild type GluN1/GluN2C receptor. The class given is protein-complex assay.
Test [9] concerns the target Glutamate NMDA receptor; Grin1/Grin2b (Rattus norvegicus) (UniProt P35439+Q00960). Nature of the test: Ratio of compound Imax to glutamate Imax for rat recombinant wild type GluN1/GluN2B receptor. It counts as protein-complex assay.
The target of a further test is Glutamate NMDA receptor. In words: Displacement of [3H]CGP39653 from NMDA receptor in rat cortical synaptosomes. It counts as subcellular, Brain. In outline: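 Rat cortical synaptosome membranes; 2 nM [³H]CGP 39653 (Kd = 6 nM) as radioligand for native NMDA receptors; Ki derived from displacement via Cheng-Prusoff relationship.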
For test [10], the target named is Glutamate NMDA receptor; Grin1/Grin2a (Rattus norvegicus) (UniProt P35439+Q00959). In words: Ratio of compound Imax to glutamate Imax for rat recombinant wild type GluN1/GluN2A receptor. It counts as protein-complex assay.

The structures appear in SMILES notation. Bounds are passed on as bounds.

With `N[C@H](C(=O)O)[C@@H]1C[C@@H]1C(=O)O`, the concentration giving a half-maximal response (EC50) – broadly, the concentration at which the effect is half-maximal – came to 0.083 µM in [1], 0.036 µM in test [3], 0.262 µM in test [5] (read-out: EC50) and 0.11 µM in test [6]. The Ki (as a rule, the equilibrium dissociation constant of an inhibitor or competing ligand from its target) in [2] worked out at 1.1 µM; in [4], 0.31 µM; at Glutamate NMDA receptor, 0.0065 µM. Moreover, the Ratio was 1.11 in [7], 0.9 in test [8], 1.23 in test [9] and 0.99 in [10].

As to `CCCC[C@]1(C(=O)O)C[C@H]1[C@H](N)C(=O)O`, the 50% effective concentration (EC50) in test [1] stood at 10.2 µM; in test [3], 3.3 µM; in test [5] (read-out: EC50) it was 28.8 µM; in [6] it was 16 µM. The Ki in [2] is more than 100 µM; in test [4] it was more than 100 µM; at Glutamate NMDA receptor it was 1.3 µM. Moreover, the Ratio in test [7] came to 0.94; in [8] it was 0.85; in test [9] it was 1.07; in test [10], 0.65.

With `CCCc1cnn(O)c1[C@@H](N)C(=O)O`, the EC50 is 105 µM in [1], 153 µM in [3], “Not Active” in test [5] (oocyte) and 429 µM in test [6]. The Ki is more than 100 µM in test [2], more than 100 µM in [4] and 14 µM at Glutamate NMDA receptor. The Ratio in test [7] turned out to be 0.37; in test [8] it was 0.22; in [9], 0.06.

Regarding `CC[C@]1(C(=O)O)C[C@H]1[C@H](N)C(=O)O`, the EC50 in test [1] was determined as 0.272 µM; in test [3] it was 0.08 µM; in test [5] (read-out: EC50), 1.18 µM; in test [6], 0.54 µM. Besides, the Ki was more than 100 µM in test [2], 0.61 µM in test [4] and 0.061 µM at Glutamate NMDA receptor. In addition, the Ratio in [7] came out at 0.91; in test [8], 0.81; in test [9] it was 1.02; in test [10], 0.83.

Turning to `CCC[C@]1(C(=O)O)C[C@H]1[C@H](N)C(=O)O`, the EC50 in test [1] is 15.8 µM; in [3] it was 6.56 µM; in [5] (read-out: EC50), 46.3 µM; in [6] it was 29.9 µM. In addition, the inhibitory constant (Ki) is more than 100 µM in test [2], 21 µM in [4] and 1.2 µM on Glutamate NMDA receptor. Also, the Ratio is 0.89 in test [7], 0.7 in test [8], 1.05 in test [9] and 0.67 in [10].

As for `C[C@]1(C(=O)O)C[C@H]1[C@H](N)C(=O)O`, the EC50 in test [1] is 0.045 µM; in test [3], 0.026 µM; in test [5] (read-out: EC50), 0.277 µM; in test [6], 0.124 µM. In addition, the inhibition constant (Ki) stood at 29 µM in test [2], 0.11 µM in test [4] and 0.008 µM on Glutamate NMDA receptor. Moreover, the Ratio in [7] came to 0.83; in [8], 0.81; in test [9] it was 1.14; in test [10] it was 0.94.

With `NC(C(=O)O)c1ccnn1O` (racemic), the Ki in [2] and in [4] was more than 100 µM each time. In addition, the values for the Ratio in test [8], in test [9] and in test [10] were 0.52, 0.58 and 0.45, respectively.
